Measurements: ChEMBL document CHEMBL1123057, “gamma-Aminobutyric acid esters. 2. Synthesis, brain uptake, and pharmacological properties of lipid esters of gamma-aminobutyric acid” (J Med Chem, 1985)

Key:
[1] = Octanol:water partition coefficient is evaluated; assay type: physicochemical
[2] = test system: Mus musculus; assay: Ability to penetrate the blood-brain barrier of mice was evaluated by measuring the brain penetration index (BPI) at dose 3-39 mg/Kg, administered subcutaneously; range is 0.04-1.81; assay type: functional, organism-based
[3] = test system: Mus musculus; assay: BPI index was determined at 5 min after subcutaneous administration; assay type: functional
In short: (§1)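 Balb-c mice (20 ± 2 g) received a single sc injection of the ¹⁴C-labeled ester in 0.5 mL of 25% propylene glycol in water. Brain and liver were removed at 5 min, weighed and homogenized in urea/SDS/EDTA phosphate protein solvent (pH 7.6). Aliquots were counted for ¹⁴C by liquid scintillation. BPI = brain amount per g as % of liver amount per g. Mean ± SEM, n = 3.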

[4] = test system: Mus musculus; assay: Percent amount of compound was determined in liver per gram of tissue after 5 min of administration at a dose of 3-39 mg/Kg; range is 4.2-165; assay type: functional, organism-based
[5] = test system: Mus musculus; assay: BPI index was determined at 5 min after subcutaneous administration to mice; assay type: functional; in short: as §1
[6] = test system: Mus musculus; assay: Compound was evaluated for the effect on the uptake in mouse brain, at dose 78 mg/kg (ip) after a time period of 5 min; assay type: functional, organism-based; set-up: dose 78 mg/kg
In short: (§2)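 Mice received a single systemic dose (ip or sc) of ¹⁴C-labeled compound in 0.5 mL of 0.14 N saline or 25% propylene glycol/water, depending on the compound. Brain was taken at the stated time and homogenized in 8 mL of 1% SDS/6 M urea/EDTA in 0.03 M phosphate (pH 7.4). Aliquots were counted by liquid scintillation and expressed as nmol/g brain.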

[7] = test system: Mus musculus; assay: Percent amount of compound was determined in liver per gram of tissue after 5 min of administration at a dose of 67 mg/kg; assay type: functional, organism-based; set-up: dose 67 mg/kg; in short: as §1
[8] = test system: Mus musculus; assay: Compound was evaluated for the effect on the uptake in mouse brain, at dose 78 mg/Kg (ip) after a time period of 30 min; assay type: functional, organism-based; in short: as §2
[9] = test system: Mus musculus; assay: Compound was evaluated for the effect on the uptake in mouse brain, at dose 78 mg/Kg (ip) after a time period of 15 min; assay type: functional, organism-based; in short: as §2
[10] = test system: Mus musculus; assay: Ability to penetrate the blood-brain barrier of mice was evaluated by measuring the brain penetration index (BPI) at dose 67 mg/Kg, administered subcutaneously; assay type: functional, organism-based; in short: as §1

Row | K [1] | Compound | Uptake [2] [nM/g] | BPI [3] | Uptake [4] [nM/g] | BPI [5] | Uptake [6] [nM/g] | Uptake [7] [nM/g] | Uptake [8] [nM/g] | Uptake [9] [nM/g] | Uptake [10] [nM/g]
1 | 0.004 | NCCCC(=O)O [GAMMA-AMINOBUTYRIC ACID] | 0.04 | 0.96 | 4.2 | – | – | – | – | – | –
2 | 0.01 | NCCCC(=O)OCC(O)CO.O=C(O)C(F)(F)F (stereo unspecified) | – | – | – | 3 | 4.8 | 157 | 16.4 | 14 | 4.8
